For orientation: IC50 means the concentration that gives 50% inhibition.

Data set [1] in a line: Cytotoxicity against human Ava5 cells assessed as cell viability at 20 uM after 72 hrs by XTT assay relative to control. The format is cell-based. As to conditions: read-out: Activity. An outline of the steps:
(§1)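 XTT viability assay run alongside the antiviral assays. Ava5 cells were plated at 5×10^3 per well and exposed to 20 or 200 μM for 72 h at 37 °C in humidified 5% CO₂. Viability is expressed as % of untreated cells.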
(In general: Formazan colour is commonly taken as a measure of viable cells.)

The nature of data set [2]: Cytotoxicity against human Ava5 cells assessed as cell viability at 200 uM after 72 hrs by XTT assay relative to control. To be noted: read-out: Activity. The format is cell-based. An outline of the steps: as §1
Data set [3] relates to Hepatitis C virus. In words: Antiviral activity against HCV infected in human Ava5 cells assessed as inhibition of viral RNA replication after 3 days by RT-qPCR method. Type of data set: functional, organism-based, Hepacivirus hominis. The procedure, abridged: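 Ava5 cells (Huh-7 hepatoma cells carrying an HCV replicon, grown in DMEM/10% FBS with 1 mg·mL⁻¹ G418) were treated for 3 days with a range of concentrations. HCV RNA was measured by RT-qPCR and normalized to cellular gapdh mRNA. Values are mean ± SD of three independent experiments, each in triplicate.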
Background: In qPCR the cycle at which signal appears reflects the starting amount.

The nature of data set [4]: Induction of HO1 (unknown origin) promoter activity expressed in human Ava5 cells transfected with pHO-1-Luc after 3 days. Type of data set: cell-based. The procedure, abridged: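 Ava5 cells were transfected with 0.5 µg pHO-1-Luc, with pCMV-SEAP (0.1 µg) co-transfected for normalization. Cells were then treated at various concentrations for 3 days, and luciferase was read in lysates. Mean ± SD of three independent experiments.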

The species named for another data set is Homo sapiens. The data set can be described thus: Upregulation of HO-1 protein expression in human Ava5 cells after 3 days by Western blot method. The format is functional, cell-based. The procedure, abridged: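 Ava5 cells were treated for 3 days at the indicated concentrations. Lysates (10 µg protein, 10% SDS-PAGE, PVDF) were probed with anti-HO-1 and anti-GAPDH.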

Data set [5] concerns Hepatitis C virus. In words: Antiviral activity against HCV infected in human Ava5 cells assessed as inhibition of viral RNA replication at 1 uM after 3 days in presence of HO-1 inhibitor SnPP by RT-qPCR method. Type of data set: functional, organism-based. To be noted: Hepacivirus hominis. An outline of the steps: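 Ava5 cells were co-incubated for 3 days with test compound at 1 μM plus the HO-1 inhibitor SnPP (tin protoporphyrin IX) at 0–5 μM. Lysates went to western blot for NS5B and GAPDH. RNA went to RT-qPCR normalized to gapdh mRNA. Mean ± SD of three independent experiments.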

Data set [6] has as its target T1, Nuclear factor erythroid 2-related factor 2 (Homo sapiens) (UniProt Q16236).
T1 sequence (whole entry): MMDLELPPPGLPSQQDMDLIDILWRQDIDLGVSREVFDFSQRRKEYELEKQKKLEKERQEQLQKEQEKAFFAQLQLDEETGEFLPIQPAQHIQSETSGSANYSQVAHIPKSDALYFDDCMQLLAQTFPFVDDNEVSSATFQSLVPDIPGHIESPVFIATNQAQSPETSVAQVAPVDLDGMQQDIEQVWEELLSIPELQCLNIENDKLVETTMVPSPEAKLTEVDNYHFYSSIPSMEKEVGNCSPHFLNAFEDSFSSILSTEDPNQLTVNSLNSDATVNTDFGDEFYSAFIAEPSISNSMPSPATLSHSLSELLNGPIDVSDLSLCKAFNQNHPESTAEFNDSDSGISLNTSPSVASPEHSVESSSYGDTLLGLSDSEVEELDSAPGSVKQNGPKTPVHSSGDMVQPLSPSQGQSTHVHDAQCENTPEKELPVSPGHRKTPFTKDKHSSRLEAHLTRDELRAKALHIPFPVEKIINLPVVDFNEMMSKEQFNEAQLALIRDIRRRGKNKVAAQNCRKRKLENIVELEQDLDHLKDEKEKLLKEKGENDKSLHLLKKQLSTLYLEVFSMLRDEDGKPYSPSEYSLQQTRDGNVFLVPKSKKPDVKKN
In words: Induction of Nrf2-mediated ARE transactivation in human Ava5 cells transfected with p2xARE-Luc after 3 days. Type of data set: cell-based. An outline of the steps: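 Ava5 cells were transfected with the p2xARE-Luc reporter (ARE-driven firefly luciferase), treated for 3 days, and luciferase was measured in lysates. Normalization was to co-transfected pCMV-SEAP. Mean ± SD of three independent experiments.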

The target of data set [7] is T2, Heme oxygenase 1 (Homo sapiens) (UniProt P09601).
T2 sequence (whole entry): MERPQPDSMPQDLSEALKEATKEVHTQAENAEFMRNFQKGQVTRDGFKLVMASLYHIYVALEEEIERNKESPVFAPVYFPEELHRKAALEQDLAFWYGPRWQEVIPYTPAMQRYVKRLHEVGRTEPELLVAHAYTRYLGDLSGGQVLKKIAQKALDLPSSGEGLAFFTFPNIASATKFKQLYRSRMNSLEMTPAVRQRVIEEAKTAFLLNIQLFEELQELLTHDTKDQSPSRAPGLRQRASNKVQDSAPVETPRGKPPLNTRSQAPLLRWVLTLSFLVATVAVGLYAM
The data set can be described thus: Induction of HO-1-mediated IFN-alpha-17 mRNA expression in human Ava5 cells after 3 days by RT-qPCR method. The format is cell-based. The procedure, abridged:
(§2)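 Ava5 cells were treated for 3 days at the indicated concentrations. Target mRNAs were measured by RT-qPCR with specific primers and normalized to endogenous gapdh. Results are relative to DMSO-treated cells.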

Data set [8] deals with T2, Heme oxygenase 1 (Homo sapiens). The data set can be described thus: Induction of HO-1-mediated OAS1 mRNA expression in human Ava5 cells after 3 days by RT-qPCR method. Type of data set: cell-based. The procedure, abridged:
as §2

Data set [9] shares this target. In words: Induction of HO-1-mediated OAS3 mRNA expression in human Ava5 cells after 3 days by RT-qPCR method. The format is cell-based. The procedure, abridged: as §2
The target in data set [10] is T3, Transcription regulator protein BACH1 (Homo sapiens) (UniProt O14867).
T3 sequence (whole entry): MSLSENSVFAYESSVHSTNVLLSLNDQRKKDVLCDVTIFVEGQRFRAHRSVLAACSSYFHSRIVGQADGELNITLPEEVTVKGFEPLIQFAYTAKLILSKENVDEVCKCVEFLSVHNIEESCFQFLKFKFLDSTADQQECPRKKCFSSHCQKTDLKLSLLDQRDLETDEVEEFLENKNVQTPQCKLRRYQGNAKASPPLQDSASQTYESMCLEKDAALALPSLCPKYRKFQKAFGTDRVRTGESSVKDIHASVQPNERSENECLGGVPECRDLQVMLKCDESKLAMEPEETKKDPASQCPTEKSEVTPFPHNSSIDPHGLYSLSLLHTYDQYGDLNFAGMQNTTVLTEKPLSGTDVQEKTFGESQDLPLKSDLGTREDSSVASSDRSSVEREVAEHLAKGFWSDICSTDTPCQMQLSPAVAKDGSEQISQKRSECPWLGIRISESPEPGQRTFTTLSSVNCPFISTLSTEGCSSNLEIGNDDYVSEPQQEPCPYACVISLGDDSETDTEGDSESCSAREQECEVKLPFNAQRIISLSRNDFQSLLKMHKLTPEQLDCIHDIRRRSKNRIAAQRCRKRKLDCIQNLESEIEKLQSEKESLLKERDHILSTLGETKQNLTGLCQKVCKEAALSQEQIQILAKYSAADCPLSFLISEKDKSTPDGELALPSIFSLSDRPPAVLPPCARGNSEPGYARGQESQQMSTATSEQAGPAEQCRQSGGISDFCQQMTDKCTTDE
In words: Reduction of bach-1 translocation into nucleus of human Ava5 cells after 3 days by Western blot method. (A western blot detects proteins with antibodies after separation by electrophoresis.)

Activity calls are given as the source filed them. The rule behind the calls is not given here.

Turning to `COc1ccc(Nc2cc3oc(-c4ccco4)nc3c3ccccc23)cc1`, the viability at 72 h, 20 µM in data set [1] came to 89.5%. The viability at 72 h, 200 µM in data set [2] came out at 32.3%. The half-inhibitory concentration (IC50) in the data set with Hepatitis C virus [3] (Ava5, 72 h) was determined as 820 nM. For the same molecule, in the data set with Hepatitis C virus [3] (Hepacivirus hominis), the inhibition entry was “Dose-dependent effect”. For the same molecule, the Activity entry (in data set [4]; in the data set listed under Homo sapiens; in [6]; in [7]; in data set [8]; in [9]) was “Dose-dependent effect” throughout. For the same molecule, the Activity entry in data set [10] was “Dose-dependent effect”. Also, the inhibition result in the data set with Hepatitis C virus [5] was “inactive”.

The record behind these values is ChEMBL document CHEMBL4138248, “Discovery of naphtho[1,2-d]oxazole derivatives as potential anti-HCV agents through inducing heme oxygenase-1 expression” (Eur J Med Chem, 2018).
